GI50 data for 19 molecules are collected here from ChEMBL document CHEMBL4145441, “Discovery of N-(5-((5-chloro-4-((2-(isopropylsulfonyl)phenyl)amino)pyrimidin-2-yl)amino)-4-methoxy-2-(4-methyl-1,4-diazepan-1-yl)phenyl)acrylamide (CHMFL-ALK/EGFR-050) as a potent ALK/EGFR dual kinase inhibitor capable of overcoming a variety of ALK/EGFR associated drug resistant mutants in NSCLC” (Eur J Med Chem, 2017).

The term GI50 denotes the concentration at which growth is held to half of that of the control.

Data set [1] deals with NCI-H1975. The data set can be described thus: Growth inhibition of human NCI-H1975 cells after 72 hrs by CellTiter-Glo assay. Format: functional. The note with it: NCI-H1975, 72 h. The gist of the method: (§1)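 Antiproliferative GI50 against H1975 and H3122 cells; each GI50 value obtained from triplicate testing.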
For orientation: In ATP-based viability assays light output follows the ATP content of the culture.

Data set [2] has as its system NCI-H3122. The data set can be described thus: Growth inhibition of human NCI-H3122 cells after 72 hrs by CellTiter-Glo assay. Format: functional. The note with it: NCI-H3122, 72 h. An outline of the steps:
as §1

The test system of data set [3] is Epidermal growth factor receptor (Homo sapiens), P00533 [C797S]. The data set can be described thus: Inhibition of TEL-fused EGFR C797S mutant (unknown origin) expressed in mouse BAF3 cells assessed as decrease in cell proliferation after 72 hrs by CellTiter-Glo assay. Format: cell-based.
In data set [4] the test system is Epidermal growth factor receptor (Homo sapiens), P00533 [T790M]. The data set can be described thus: Inhibition of TEL-fused EGFR T790M mutant (unknown origin) expressed in mouse BAF3 cells assessed as decrease in cell proliferation after 72 hrs by CellTiter-Glo assay. In kind it is cell-based.
The subject of data set [5] is Epidermal growth factor receptor (Homo sapiens), P00533 [L858R,T790M,C797S]. The data set can be described thus: Inhibition of full length EGFR L858R/T790M/C797S mutant (unknown origin) expressed in mouse BAF3 cells assessed as decrease in cell proliferation after 72 hrs by CellTiter-Glo assay. In kind it is cell-based.
Data set [6] is described as follows: Antiproliferative activity against CHO cells after 72 hrs by CellTiter-Glo assay. The settings on record: chinese hamster. In kind it is cell-based, Cricetulus griseus.
The subject of the next data set is HCC827. The data set can be described thus: Antiproliferative activity against human HCC827 cells harboring EGFR del19 mutant after 72 hrs by CellTiter-Glo assay. Format: functional. The note with it: HCC827, 72 h.
For data set [7], the system named is NCI-H3122. As to the kind of experiment: Antiproliferative activity against human NCI-H3122 cells harboring EML4-fused ALK varian1 after 72 hrs by CellTiter-Glo assay. Format: functional. The settings on record: NCI-H3122, 72 h. An outline of the steps: as §1
A further data set concerns NCI-H3255. As to the kind of experiment: Antiproliferative activity against human H3255 cells harboring EGFR L858R mutant after 72 hrs by CellTiter-Glo assay. The note with it: NCI-H3255, 72 h. Format: functional.
In a further data set the test system is NCI-H2228. The data set can be described thus: Antiproliferative activity against human NCI-H2228 cells harboring EML4-fused ALK varian3 after 72 hrs by CellTiter-Glo assay. In kind it is functional. The note with it: NCI-H2228, 72 h.
Data set [8] concerns the target T1, Epidermal growth factor receptor (Homo sapiens, UniProt P00533). The data set can be described thus: Inhibition of full length EGFR del19 mutant (unknown origin) expressed in mouse BAF3 cells assessed as decrease in cell proliferation after 72 hrs by CellTiter-Glo assay. In kind it is cell-based.
Data set [9] in a line: Antiproliferative activity against mouse BAF3 cells after 72 hrs by CellTiter-Glo assay. In kind it is cell-based.
The target in data set [10] is T1, Epidermal growth factor receptor. The data set can be described thus: Inhibition of TEL-fused EGFR (unknown origin) expressed in mouse BAF3 cells assessed as decrease in cell proliferation after 72 hrs by CellTiter-Glo assay. In kind it is cell-based.
Data set [11] relates to Epidermal growth factor receptor (Homo sapiens), P00533 [L858R]. The data set can be described thus: Inhibition of full length EGFR L858R mutant (unknown origin) expressed in mouse BAF3 cells assessed as decrease in cell proliferation after 72 hrs by CellTiter-Glo assay. Format: cell-based.
For data set [12], the system named is Epidermal growth factor receptor (Homo sapiens), P00533 [L858R,T790M]. The data set can be described thus: Inhibition of full length EGFR L858R/T790M mutant (unknown origin) expressed in mouse BAF3 cells assessed as decrease in cell proliferation after 72 hrs by CellTiter-Glo assay. In kind it is cell-based.
The test system of the next data set is PC-9. As to the kind of experiment: Antiproliferative activity against human PC9 cells harboring EGFR del19 mutant after 72 hrs by CellTiter-Glo assay. The settings on record: PC-9, 72 h. In kind it is functional.
For a further data set, the system named is NCI-H1355. The data set can be described thus: Antiproliferative activity against human NCI-H1355 cells harboring wild-type EGFR after 72 hrs by CellTiter-Glo assay. Format: functional. The note with it: NCI-H1355, 72 h.
The subject of data set [13] is NCI-H1975. The data set can be described thus: Antiproliferative activity against human NCI-H1975 cells harboring EGFR L858R/T790M mutant after 72 hrs by CellTiter-Glo assay. Format: functional. The note with it: NCI-H1975, 72 h. An outline of the steps: as §1
Data set [14] can be described thus: Antiproliferative activity against CHL cells after 72 hrs by CellTiter-Glo assay. Format: cell-based, Cricetulus griseus. The settings on record: chinese hamster.
In a further data set the test system is A549. As to the kind of experiment: Antiproliferative activity against human A549 cells harboring wild-type EGFR after 72 hrs by CellTiter-Glo assay. In kind it is functional. The note with it: A549, 72 h.
A further data set concerns NCI-H2122. As to the kind of experiment: Antiproliferative activity against human NCI-H2122 cells harboring wild-type EGFR after 72 hrs by CellTiter-Glo assay. The note with it: NCI-H2122, 72 h. Format: functional.

Chain of Epidermal growth factor receptor (Homo sapiens), P00533 [T790M] (P00533 whole entry T790M, the tested form may be a part): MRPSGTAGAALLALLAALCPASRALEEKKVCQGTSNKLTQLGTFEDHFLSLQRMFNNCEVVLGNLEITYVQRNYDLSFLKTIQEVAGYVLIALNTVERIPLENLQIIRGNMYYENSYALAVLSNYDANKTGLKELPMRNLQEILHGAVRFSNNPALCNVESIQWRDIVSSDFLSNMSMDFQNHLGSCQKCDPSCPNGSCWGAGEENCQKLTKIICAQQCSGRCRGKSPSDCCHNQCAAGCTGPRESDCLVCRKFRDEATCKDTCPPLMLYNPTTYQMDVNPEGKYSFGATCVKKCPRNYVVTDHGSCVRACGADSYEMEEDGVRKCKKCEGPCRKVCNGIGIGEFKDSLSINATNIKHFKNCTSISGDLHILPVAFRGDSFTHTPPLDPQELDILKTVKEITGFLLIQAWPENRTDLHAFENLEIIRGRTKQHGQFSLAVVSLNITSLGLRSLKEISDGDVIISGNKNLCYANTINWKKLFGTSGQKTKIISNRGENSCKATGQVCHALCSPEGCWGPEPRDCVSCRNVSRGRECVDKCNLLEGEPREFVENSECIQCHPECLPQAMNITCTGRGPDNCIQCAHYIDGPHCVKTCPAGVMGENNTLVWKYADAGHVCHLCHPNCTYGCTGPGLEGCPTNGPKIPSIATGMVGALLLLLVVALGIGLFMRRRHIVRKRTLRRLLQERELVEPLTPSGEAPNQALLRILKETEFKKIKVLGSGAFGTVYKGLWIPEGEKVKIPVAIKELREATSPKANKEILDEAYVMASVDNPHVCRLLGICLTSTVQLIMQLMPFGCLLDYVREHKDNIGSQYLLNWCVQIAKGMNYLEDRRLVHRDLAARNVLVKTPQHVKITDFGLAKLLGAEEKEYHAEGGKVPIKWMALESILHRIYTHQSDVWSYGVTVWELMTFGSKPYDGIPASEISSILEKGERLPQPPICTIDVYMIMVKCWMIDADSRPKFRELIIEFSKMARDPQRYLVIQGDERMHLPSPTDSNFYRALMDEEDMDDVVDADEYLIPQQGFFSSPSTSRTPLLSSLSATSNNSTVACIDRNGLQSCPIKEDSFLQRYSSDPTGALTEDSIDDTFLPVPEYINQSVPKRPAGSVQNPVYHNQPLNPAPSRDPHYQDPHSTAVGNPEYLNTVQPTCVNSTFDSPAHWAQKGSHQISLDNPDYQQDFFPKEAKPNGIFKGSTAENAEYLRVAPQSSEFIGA
T1 sequence (P00533 whole entry): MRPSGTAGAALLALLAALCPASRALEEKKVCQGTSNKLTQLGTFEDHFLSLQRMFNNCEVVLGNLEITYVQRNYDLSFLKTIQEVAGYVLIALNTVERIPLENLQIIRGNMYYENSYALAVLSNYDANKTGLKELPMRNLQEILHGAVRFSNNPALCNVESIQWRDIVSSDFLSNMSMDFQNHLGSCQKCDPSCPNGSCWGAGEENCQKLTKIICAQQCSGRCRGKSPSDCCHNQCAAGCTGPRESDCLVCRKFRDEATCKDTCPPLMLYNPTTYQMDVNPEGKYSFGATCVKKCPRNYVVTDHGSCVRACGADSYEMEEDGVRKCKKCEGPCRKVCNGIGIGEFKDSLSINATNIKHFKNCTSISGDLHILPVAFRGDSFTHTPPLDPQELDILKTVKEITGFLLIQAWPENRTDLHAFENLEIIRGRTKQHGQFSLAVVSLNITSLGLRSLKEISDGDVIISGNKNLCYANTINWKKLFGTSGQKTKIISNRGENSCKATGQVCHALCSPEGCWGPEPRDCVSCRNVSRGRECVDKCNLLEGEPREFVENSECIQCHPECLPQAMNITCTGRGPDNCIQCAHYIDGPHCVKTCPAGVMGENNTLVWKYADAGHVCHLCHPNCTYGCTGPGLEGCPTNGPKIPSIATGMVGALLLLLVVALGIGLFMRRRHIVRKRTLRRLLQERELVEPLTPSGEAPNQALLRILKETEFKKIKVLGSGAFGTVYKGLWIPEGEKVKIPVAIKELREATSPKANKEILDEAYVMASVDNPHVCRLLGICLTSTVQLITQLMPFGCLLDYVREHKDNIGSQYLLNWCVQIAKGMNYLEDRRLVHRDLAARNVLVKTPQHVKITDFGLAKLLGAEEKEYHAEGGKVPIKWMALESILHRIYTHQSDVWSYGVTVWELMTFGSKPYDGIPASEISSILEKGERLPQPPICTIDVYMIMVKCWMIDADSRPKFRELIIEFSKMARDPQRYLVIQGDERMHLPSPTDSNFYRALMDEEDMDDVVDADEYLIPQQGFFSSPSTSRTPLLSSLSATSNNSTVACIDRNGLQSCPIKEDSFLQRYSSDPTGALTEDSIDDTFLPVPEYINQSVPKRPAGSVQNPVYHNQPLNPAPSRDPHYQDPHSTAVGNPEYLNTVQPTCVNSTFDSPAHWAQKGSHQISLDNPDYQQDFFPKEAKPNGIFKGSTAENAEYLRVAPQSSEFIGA
Chain of Epidermal growth factor receptor (Homo sapiens), P00533 [C797S] (P00533 whole entry C797S, the tested form may be a part): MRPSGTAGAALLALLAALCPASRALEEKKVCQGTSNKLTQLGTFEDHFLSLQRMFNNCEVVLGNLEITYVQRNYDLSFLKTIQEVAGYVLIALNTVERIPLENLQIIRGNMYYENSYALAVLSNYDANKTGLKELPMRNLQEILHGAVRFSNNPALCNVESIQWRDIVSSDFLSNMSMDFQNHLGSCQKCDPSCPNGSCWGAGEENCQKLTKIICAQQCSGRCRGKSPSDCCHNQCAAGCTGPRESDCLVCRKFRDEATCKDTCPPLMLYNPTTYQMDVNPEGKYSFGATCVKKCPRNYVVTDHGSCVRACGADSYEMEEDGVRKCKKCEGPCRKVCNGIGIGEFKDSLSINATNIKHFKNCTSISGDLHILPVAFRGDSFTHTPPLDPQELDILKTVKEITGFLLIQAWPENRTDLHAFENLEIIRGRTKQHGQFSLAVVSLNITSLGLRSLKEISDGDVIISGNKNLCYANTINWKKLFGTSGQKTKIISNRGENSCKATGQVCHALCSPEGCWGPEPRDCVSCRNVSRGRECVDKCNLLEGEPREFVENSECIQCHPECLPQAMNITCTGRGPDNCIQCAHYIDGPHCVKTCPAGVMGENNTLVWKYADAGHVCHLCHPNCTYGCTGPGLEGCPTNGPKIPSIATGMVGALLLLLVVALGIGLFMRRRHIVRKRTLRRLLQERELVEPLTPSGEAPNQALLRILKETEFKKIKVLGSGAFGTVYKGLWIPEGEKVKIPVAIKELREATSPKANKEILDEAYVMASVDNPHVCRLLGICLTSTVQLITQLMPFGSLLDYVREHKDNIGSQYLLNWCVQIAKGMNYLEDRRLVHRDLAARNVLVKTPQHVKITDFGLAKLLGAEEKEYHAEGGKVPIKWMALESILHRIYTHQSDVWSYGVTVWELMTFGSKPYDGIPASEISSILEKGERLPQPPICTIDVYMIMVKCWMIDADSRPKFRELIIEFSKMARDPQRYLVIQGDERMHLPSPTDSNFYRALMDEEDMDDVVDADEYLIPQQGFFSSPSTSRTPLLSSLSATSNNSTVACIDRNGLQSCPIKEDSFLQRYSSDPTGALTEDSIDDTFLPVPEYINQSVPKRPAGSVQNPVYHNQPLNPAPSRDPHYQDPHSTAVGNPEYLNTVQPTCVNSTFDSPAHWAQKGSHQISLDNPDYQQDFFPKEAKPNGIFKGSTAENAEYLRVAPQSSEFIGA
Chain of Epidermal growth factor receptor (Homo sapiens), P00533 [L858R,T790M,C797S] (P00533 whole entry T790M/C797S/L858R): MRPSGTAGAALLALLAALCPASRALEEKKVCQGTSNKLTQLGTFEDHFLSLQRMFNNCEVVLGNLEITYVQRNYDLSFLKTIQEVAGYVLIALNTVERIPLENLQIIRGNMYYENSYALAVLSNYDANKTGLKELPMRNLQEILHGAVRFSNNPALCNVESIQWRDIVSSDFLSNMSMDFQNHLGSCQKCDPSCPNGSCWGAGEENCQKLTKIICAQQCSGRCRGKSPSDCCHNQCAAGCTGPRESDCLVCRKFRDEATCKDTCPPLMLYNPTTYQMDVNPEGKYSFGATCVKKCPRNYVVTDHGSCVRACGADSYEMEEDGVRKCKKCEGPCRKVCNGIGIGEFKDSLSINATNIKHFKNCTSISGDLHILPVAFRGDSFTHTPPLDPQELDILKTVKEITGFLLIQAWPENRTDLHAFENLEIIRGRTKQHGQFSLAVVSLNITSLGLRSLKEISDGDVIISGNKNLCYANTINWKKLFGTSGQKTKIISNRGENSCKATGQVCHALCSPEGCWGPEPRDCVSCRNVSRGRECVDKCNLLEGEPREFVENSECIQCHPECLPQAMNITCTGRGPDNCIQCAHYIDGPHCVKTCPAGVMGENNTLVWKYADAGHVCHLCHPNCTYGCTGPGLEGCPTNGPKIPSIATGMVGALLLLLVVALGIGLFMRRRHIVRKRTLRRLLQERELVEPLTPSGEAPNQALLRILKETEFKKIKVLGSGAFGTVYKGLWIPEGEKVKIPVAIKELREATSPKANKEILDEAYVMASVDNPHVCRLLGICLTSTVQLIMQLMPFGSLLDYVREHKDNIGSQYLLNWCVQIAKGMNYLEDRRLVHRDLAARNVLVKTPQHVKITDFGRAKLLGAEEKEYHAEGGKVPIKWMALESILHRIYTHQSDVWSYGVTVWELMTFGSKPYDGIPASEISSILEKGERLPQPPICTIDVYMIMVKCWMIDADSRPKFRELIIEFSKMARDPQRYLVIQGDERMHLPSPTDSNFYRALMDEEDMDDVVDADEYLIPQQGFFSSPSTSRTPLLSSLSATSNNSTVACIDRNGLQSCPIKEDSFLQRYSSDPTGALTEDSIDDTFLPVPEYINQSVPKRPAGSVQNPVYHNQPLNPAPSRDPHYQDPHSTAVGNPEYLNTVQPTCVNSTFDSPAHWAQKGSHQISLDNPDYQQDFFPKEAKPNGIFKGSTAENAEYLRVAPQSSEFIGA

As to `C=CC(=O)Nc1cc(Nc2ncc(C)c(Nc3ccccc3S(=O)(=O)C(C)C)n2)c(OC)cc1N1CCN(CC)CC1`, the GI50 was determined as 43 nM with NCI-H1975 [1] and 2 nM in the data set on NCI-H3122 [2].

With `C=CC(=O)Nc1cc(Nc2ncc(Cl)c(Nc3c(F)cccc3F)n2)c(OC)cc1N1CCN(C)CC1`, the values for the GI50 in the data set on NCI-H1975 [1] and in the data set on NCI-H3122 [2] were 130 nM and 2900 nM, respectively.

In the case of `CCC(=O)Nc1cc(Nc2ncc(Cl)c(Nc3ccccc3S(=O)(=O)C(C)C)n2)c(OC)cc1N1CCCN(C)CC1`, the GI50 is 360 nM in data set [3]; 800 nM in data set [4]; 1700 nM in data set [5]; 2600 nM with HCC827; less than 0.3 nM in the data set on NCI-H3122 [7]; 830 nM in the data set on NCI-H3255. Also, the GI50 in the data set with NCI-H2228 came out at 100 nM; in data set [8] it was 270 nM; in data set [10], 1500 nM; in data set [11], 370 nM; in [12], 290 nM; in the data set on PC-9, 340 nM. Moreover, the GI50 in the data set with NCI-H1355 came out at 2200 nM; in the data set with NCI-H1975 [13], 700 nM; in the data set on A549, 1200 nM; in the data set with NCI-H2122, 3300 nM. The GI50 at 72 h in data set [6] was found to be 3600 nM; in data set [9], 7100 nM; in data set [14], 1300 nM.

For `C=CC(=O)Nc1cc(Nc2ncc(Cl)c(Nc3cccc(C(F)(F)F)c3)n2)c(OC)cc1N1CCN(C)CC1`, the GI50 turned out to be 260 nM in the data set with NCI-H1975 [1] and 770 nM in the data set with NCI-H3122 [2].

For `C=CC(=O)Nc1cc(Nc2ncc(C)c(Nc3ccccc3S(=O)(=O)C(C)C)n2)c(OC)cc1N1CCC(N2CCN(C)CC2)CC1`, the GI50 in the data set with NCI-H1975 [1] was 27 nM.

As for `C=CC(=O)Nc1cc(Nc2ncc(Cl)c(Nc3ccccc3S(=O)(=O)C(C)C)n2)ccc1N1CCC(N2CCN(C)CC2)CC1`, the GI50 with NCI-H1975 [1] was found to be 7100 nM; in the data set with NCI-H3122 [2], 4900 nM.

With `C=CC(=O)Nc1cc(Nc2ncc(Cl)c(Nc3ccccc3S(=O)(=O)C(C)C)n2)c(OC)cc1N1CCC(N2CCN(C)CC2)CC1`, the GI50 with NCI-H1975 [1] turned out to be 23 nM.

With `C=CC(=O)Nc1cc(Nc2nccc(Nc3ccccc3S(=O)(=O)C(C)C)n2)c(OC)cc1N1CCN(CC)CC1`, the values for the GI50 with NCI-H1975 [1] and in the data set on NCI-H3122 [2] were 190 nM and 41 nM, respectively.

As for `C=CC(=O)Nc1cc(Nc2ncc(Cl)c(Nc3ccccc3S(=O)(=O)C(C)C)n2)c(OC(C)C)cc1N1CCN(CC)CC1`, the GI50 in the data set on NCI-H1975 [1] is 300 nM; in the data set on NCI-H3122 [2], less than 0.3 nM.

On to `C=CC(=O)Nc1cc(Nc2ncc(Cl)c(N(C)c3cccc(C(F)(F)F)c3)n2)c(OC)cc1N1CCN(C)CC1`, for which the GI50 in the data set on NCI-H1975 [1] was 1800 nM; in the data set with NCI-H3122 [2], 3600 nM.

On to `C=CC(=O)Nc1cc(Nc2ncc(Cl)c(Nc3ccccc3P(C)(C)=O)n2)c(OC)cc1N1CCN(S(C)(=O)=O)CC1`, for which the GI50 worked out at 890 nM in the data set on NCI-H1975 [1] and 800 nM in the data set on NCI-H3122 [2].

`C=CC(=O)Nc1cc(Nc2ncc(Cl)c(NC3CC3)n2)c(OC)cc1N1CCN(C)CC1`: the GI50 in the data set on NCI-H1975 [1] is more than 10000 nM; in the data set with NCI-H3122 [2] it was 3200 nM.

Consider `C=CC(=O)Nc1cc(Nc2ncc(Cl)c(Nc3ccccc3C(=O)NC)n2)c(OC)cc1N1CCN(C2CCN(C)CC2)CC1`, for which the GI50 with NCI-H1975 [1] is 120 nM; in the data set with NCI-H3122 [2], 18 nM.

Turning to `C=CC(=O)Nc1cc(Nc2ncc(Cl)c(Nc3ccccc3C(=O)NC)n2)c(OC)cc1N1CCN(C)CC1`, the figures for the GI50 with NCI-H1975 [1] and with NCI-H3122 [2] were 50 nM and 3.5 nM, respectively.

`C=CC(=O)Nc1cc(Nc2ncc(Cl)c(Nc3ccc(F)c(Cl)c3)n2)c(OC)cc1N1CCN(C)CC1`: the GI50 in the data set on NCI-H1975 [1] was 100 nM; in the data set on NCI-H3122 [2] it was 300 nM.

For the molecule `C=CC(=O)Nc1cc(Nc2ncc(Cl)c(NCc3cccs3)n2)c(OC)cc1N1CCN(C)CC1`, the GI50 in the data set with NCI-H1975 [1] is 220 nM; in the data set on NCI-H3122 [2], 270 nM.

Consider `C=CC(=O)Nc1cc(Nc2ncc(Cl)c(Nc3ccccc3S(=O)(=O)C(C)C)n2)c(OC)cc1N1CCCCC1`, for which the GI50 in the data set on NCI-H1975 [1] worked out at 240 nM; in the data set on NCI-H3122 [2], 29 nM.

Regarding `C=CC(=O)Nc1cc(Nc2ncc(Cl)c(Nc3ccccc3C(=O)NC)n2)c(OC)cc1N1CCN(C(C)=O)CC1`, the GI50 in the data set on NCI-H1975 [1] came to 250 nM; in the data set with NCI-H3122 [2], 12 nM.

As to `C=CC(=O)Nc1cccc(Oc2nc(Nc3ccc(N4CCN(C)CC4)cc3OC)ncc2Cl)c1`, the GI50 was 890 nM in data set [3]; 2.1 nM in data set [4]; 7.4 nM in the data set on HCC827; 390 nM in the data set with NCI-H3255; 27 nM in the data set with PC-9; 5300 nM with NCI-H1355. For the same molecule, the values for the GI50 in the data set with NCI-H1975 [13], in the data set with A549 and in the data set with NCI-H2122 were 56 nM, more than 10000 nM and 5700 nM, respectively. Moreover, the concentration for 50% growth inhibition (GI50) at 72 h in data set [6] turned out to be 3900 nM; in [14], 4400 nM.
